Results from ChEMBL document CHEMBL3046222, “Insecticidal activity of penitrems, including penitrem G, a new member of the family isolated from Penicillium crustosum” (2003).

What was measured:
Type in all cases: functional
Ceratitis capitata [1] = experiment: Insecticidal activity against adult Ceratitis capitata assessed as fecundity reduction at 10 ug/fly measured every 2 days for 10 days relative to control; set-up: scale not given: the % may be the effect or the level left
Method in brief: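 Flies were anaesthetised on ice and dosed topically on the abdomen with 1 µL of acetone solution; controls received acetone alone. Eggs laid over 24 h were collected and counted every 2 days through the 10-day period. Female deaths were logged to give eggs/female/day, accumulated over 10 days. Six independent experiments, reported as means ± SE.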

Ceratitis capitata [2] = experiment: Insecticidal activity against adult Ceratitis capitata assessed as fertility reduction at 10 ug/fly measured on 6 to 10 days relative to control; set-up: scale not given: the % may be the effect or the level left
Method in brief: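 Flies were dosed topically with 1 µL of acetone solution after ice anaesthesia; controls received acetone. On days 6 and 10 after treatment, 30 eggs per experiment were picked at random and placed on plates coated with 0.03% agar. Plates were kept at 27 ± 2 °C, 50-60% RH and 16 h/8 h light/dark, and emerged larvae were counted 5 days after collection.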

Ceratitis capitata [3] = experiment: Insecticidal activity against adult Ceratitis capitata assessed as eclosion rate at 10 ug/fly measured on 4 to 10 days relative to control
Oncopeltus fasciatus [4] = experiment: Insecticidal activity against third-instar nymph stage of Oncopeltus fasciatus assessed as nymph survival to reach adult instar stage at 20 to 500 ug/cm2 after 72 hr relative to control
Method in brief: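 Insects were colony-reared at 27 ± 1 °C, 50-60% RH and 16 h/8 h photoperiod. After 72 h of exposure, surviving nymphs were moved to a 500 cm3 glass flask and held under standard conditions to follow development to the adult stage. Acetone-treated controls were run in parallel.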

Oncopeltus fasciatus [5] = experiment: Insecticidal activity against third-instar nymph stage of Oncopeltus fasciatus assessed as mortality at 20 ug/cm2 after 72 hr relative to control
Method in brief: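 Nymphs were reared on sunflower seeds at 27 ± 1 °C, 50-60% RH and 16 h/8 h light/dark. Acute toxicity was scored as dead insects after 72 h of exposure. Controls received the same amount of acetone. Run in triplicate; values are means ± SE with significance at […].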

Ceratitis capitata [6] = experiment: Insecticidal activity against adult Ceratitis capitata assessed as mortality at 10 ug/fly measured every 24 hr for 10 days relative to control
Method in brief: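 Adults 2-3 days old (5 males, 5 females per group) were anaesthetised on ice and dosed topically on the ventral abdomen with 1 µL of acetone dilution. Controls received 1 µL of acetone. Flies were held at 27 ± 1 °C, 50-60% RH and 16 h/8 h light/dark, with diet and water ad libitum. Mortality was scored every 24 h for 10 days. The assay was run on six occasions.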

Row | SMILES | Activity (Ceratitis capitata [1]) [%] | Activity (Ceratitis capitata [2]) [%] | Activity (Ceratitis capitata [3]) [%] | Survival (Oncopeltus fasciatus [4]) [%] | mortality at 20 µg/cm2 (Oncopeltus fasciatus [5]) [%] | mortality (Ceratitis capitata [6]) [%]
1 | C=C1Cc2ccc3[nH]c4c5c3c2[C@H]2[C@@H]1C[C@@H]2C(C)(C)O[C@H]5[C@@H]1CC[C@@]2(O)[C@@]35O[C@@H]3[C@@H](O)[C@@H](C(=C)C)O[C@H]5CC[C@]2(C)[C@@]41C [PENITREM B] | 88 | 100 | 0 | 14.3 | 6.6 | 50
2 | C=C(C)[C@H]1O[C@H]2CC[C@@]3(C)[C@@](O)(CC[C@H]4[C@@H]5OC(C)(C)[C@H]6C[C@@H]7C(=C)Cc8c(Cl)cc9[nH]c(c5c9c8[C@@]76O)[C@@]43C)[C@@]23O[C@H]3[C@H]1O [PENITREM A] | 78.4 | 100 | 0 | 0 | 31.1 | 59.7
3 | C=C1Cc2ccc3[nH]c4c5c3c2[C@H]2[C@@H]1C[C@H]2C(C)(C)O[C@H]5[C@]1(O)CC[C@@]2(O)C3=C[C@@H](O)[C@@H](C(=C)C)O[C@H]3CC[C@]2(C)[C@@]41C [PENITREM G] | 7.2 | 3.8 | 88.5 | 100 | 0 | 0
4 | C=C1Cc2ccc3[nH]c4c5c3c2[C@H]2[C@@H]1C[C@H]2C(C)(C)O[C@H]5[C@@H]1CC[C@@]2(O)C3=C[C@@H](O)[C@@H](C(=C)C)O[C@H]3CC[C@]2(C)[C@@]41C [PENITREM D] | 77.1 | 52.5 | 42.8 | 58.3 | 11.1 | 41.7
5 | C=C1Cc2c(Cl)cc3[nH]c4c5c3c2[C@H]2[C@@H]1C[C@@H]2C(C)(C)O[C@H]5[C@@H]1CC[C@@]2(O)C3=C[C@@H](O)[C@@H](C(=C)C)O[C@H]3CC[C@]2(C)[C@@]41C [PENITREM C] | 94.9 | 100 | 0 | 29.5 | 24.4 | 73.3
6 | C=C1Cc2c(Cl)cc3[nH]c4c5c3c2[C@H]2[C@@H]1C[C@@H]2C(C)(C)O[C@H]5[C@@H]1CC[C@@]2(O)[C@@]35O[C@@H]3[C@@H](O)[C@@H](C(=C)C)O[C@H]5CC[C@]2(C)[C@@]41C [PENITREM F] | 100 | 100 | 0 | 9.5 | 20.3 | 66.6
